Assay results: article PMC4547362 (Molecular cancer therapeutics, 2015)
Where two headings read alike, the source gives them in different places. Values belong to the molecule of their own block, whether it stands above or below them.

Assays:
Stat5a/b [1] = assay: Stat5a/b activation and transcriptional activity, side-by-side with IST5-002; assay type: cell-based
Stat1 = details: cited from earlier work
Stat5 = details: cited from earlier work
Stat5a [2] = target: T1, Stat5a (Homo sapiens, UniProt P42229); assay: Stat5a luciferase reporter gene assay; assay type: cell-based; details: read-out: IC50, transcriptional activity of Stat5a; PC-3 cells, β-casein-luciferase, hPrl 10 nM 16 h
T1 sequence (P42229 1-794): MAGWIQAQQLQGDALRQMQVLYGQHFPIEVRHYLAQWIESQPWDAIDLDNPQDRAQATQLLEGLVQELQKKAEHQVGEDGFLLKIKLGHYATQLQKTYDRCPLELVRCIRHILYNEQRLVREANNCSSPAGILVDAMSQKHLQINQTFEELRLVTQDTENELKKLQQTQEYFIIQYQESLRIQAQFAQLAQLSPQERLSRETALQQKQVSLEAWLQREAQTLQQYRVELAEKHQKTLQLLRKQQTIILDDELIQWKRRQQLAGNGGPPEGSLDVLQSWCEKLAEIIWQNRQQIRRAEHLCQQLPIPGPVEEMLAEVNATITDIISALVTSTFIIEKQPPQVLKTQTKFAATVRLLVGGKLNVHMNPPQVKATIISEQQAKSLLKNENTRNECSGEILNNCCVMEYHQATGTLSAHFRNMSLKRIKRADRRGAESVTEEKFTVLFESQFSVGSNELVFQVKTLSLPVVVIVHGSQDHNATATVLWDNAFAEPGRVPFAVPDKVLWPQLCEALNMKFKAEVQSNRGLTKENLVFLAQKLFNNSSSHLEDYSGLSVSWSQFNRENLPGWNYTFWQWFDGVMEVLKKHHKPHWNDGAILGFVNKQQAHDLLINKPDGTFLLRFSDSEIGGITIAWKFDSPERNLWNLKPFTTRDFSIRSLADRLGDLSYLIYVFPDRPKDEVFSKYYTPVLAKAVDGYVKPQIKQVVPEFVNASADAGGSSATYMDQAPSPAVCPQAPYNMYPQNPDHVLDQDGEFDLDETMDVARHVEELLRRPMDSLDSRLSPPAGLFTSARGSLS

Stat5b = Stat5b (Homo sapiens, UniProt P51692); assay: Stat5b luciferase reporter gene assay; assay type: cell-based; details: read-out: IC50, transcriptional activity of Stat5b; PC-3 cells, β-casein-luciferase, hPrl 10 nM 16 h
Stat5a/b [3] = target: T2, Stat5a/b (Homo sapiens, UniProt P42229+P51692); assay: Bcr-Abl-driven Stat5a/b phosphorylation in K562 cells, immunoblot; assay type: cell-based; details: 3 h
Bcr-Abl = Bcr-Abl (Homo sapiens, UniProt P00519+P11274); assay: Bcr-Abl tyrosine phosphorylation in K562 cells, immunoblot; assay type: cell-based
Stat5a/b [4] = target: Stat5a/b (Mus musculus, UniProt P42230+P42232); assay type: cell-based; details: read-out: IC50, phosphorylation of Stat5a/b; HC-11 cells, 2 h, then hPrl 30 min
Stat5a/b [5] = target: T2, Stat5a/b; assay: Cell-based immunoassay for tyrosine-phosphorylated Stat5a/b in T47D cells; details: read-out: IC50, phosphorylation of Stat5a/b, 2 h, then hPrl
Jak2 = Jak2 (Homo sapiens, UniProt O60674); assay: Jak2 phosphorylation in CWR22Rv1 cells, immunoprecipitation and immunoblot; assay type: cell-based
panel of 50 kinases = assay: Kinase activity profiling; assay type: biochemical; details: 1 μM final concentration
Outline: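 Split-luciferase binding format, with the test compound first checked for false-positive activity against split-luciferase. Each Cfluc-kinase was co-translated with Fos-Nfluc in rabbit reticulocyte lysate at 30 C for 90 min. Lysate was incubated 30 min at room temperature with DMSO or 1 μM (final) test compound, then 1 h with a kinase-specific probe.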

Stat5a [6] = target: T1, Stat5a; assay: Stat5a dimerization by co-immunoprecipitation in PC-3 cells; assay type: cell-based; details: read-out: IC50, Stat5a dimerization, FLAG- and MYC-tagged Stat5a, hPrl 10 nM 30 min
Stat5a [7] = target: T1, Stat5a; assay: Prl-induced nuclear translocation of Stat5a in PC-3 cells, immunofluorescence; assay type: cell-based; details: 2 h, hPrl 10 nM 30 min
Outline: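 PC-3 cells were infected with adenoviral wild-type Stat5a and prolactin receptor (MOI 4), serum-starved, pretreated 2 h with test compound or control compound, and stimulated 30 min with 10 nM prolactin. Fixed cells were stained with rabbit anti-Stat5 pAb (1:200) and fluorescein goat anti-rabbit IgG (1:200).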

Stat5a/b [8] = target: Stat5a/b (Homo sapiens, UniProt P42229); assay: EMSA of Stat5a/b binding to DNA; assay type: cell-based; details: 25 μM, COS-7 cells, compared to Ctrl-treated cells
Outline: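 COS-7 cells were transiently co-transfected with Stat5a and prolactin receptor plasmids, then serum-starved 10 h. They were pretreated 2 h with test compound or control compound and stimulated 30 min with 10 nM human prolactin. DNA binding was probed with the beta-casein gene Stat5 response element.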

Stat3 [9] = target: T3, Stat3 (Homo sapiens, UniProt P40763); assay: IL-6-induced Stat3 nuclear translocation in DU145 cells, immunofluorescence; assay type: cell-based; details: IL-6 5 nM, IST5-002 even at 50 μM
Stat3 [10] = target: T3, Stat3; assay: Stat3 luciferase reporter assay in LNCaP cells; assay type: cell-based; details: 6.0 μM, IL-6 50 ng/ml 16 h
Outline: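 LNCaP cells were co-transfected with Stat3 (0.25 μg), IL-6 receptor (0.25 μg), Stat3-luciferase reporter (0.5 μg) and a normalisation plasmid (0.025 μg). Cells were serum-starved 10 h, pretreated with 6.0 μM test compound or control compound, and stimulated 16 h with 50 ng/ml IL-6. Relative luciferase activity is reported as the mean ± S.E. of three independent experiments run in triplicate.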

Bcl-xL and cyclin D1 = assay: Expression of Stat5a/b target genes cyclin D1 and Bcl-xL in PC cells, immunoblot; assay type: cell-based, human; details: CWR22Rv1 and LNCaP cells, 48 h or 25 μM time course
[11] = tested on: Stat5a/b target genes in K562 cells; assay: RNA expression profiling of K562 cells; assay type: cell-based; details: 5 μM, 48 h
Outline: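 RNA from vehicle- and test compound-treated cells, alongside Stat5a/b-shRNA and scramble-shRNA cells, was profiled in triplicate on Affymetrix Human Gene 1.0 ST arrays. Differential expression versus the matching control used t-tests with false discovery rate correction.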

CWR22Rv1 cells [12] = assay: Dead cell count by trypan blue exclusion, CWR22Rv1; assay type: cell-based, human; details: 25 μM, 24 h
CWR22Rv1 cells [13] = assay: Nucleosomal DNA fragmentation ELISA, CWR22Rv1; assay type: cell-based, human; details: 25 μM, 24 h, CWR22Rv1, parallel wells
caspase-3 = assay: Caspase-3 activation assay, CWR22Rv1; assay type: cell-based, human; details: 12.5 μM, CWR22Rv1, 72 h
Outline: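 CWR22Rv1 cells were exposed to 12.5 μM test compound or vehicle for set periods. Caspase-3 was captured with anti-caspase-3 mAb, and its cleavage of AFC substrate was read fluorometrically at 505 nm. In the rescue arm, cells were first infected with adenovirus carrying constitutively active Stat5a (MOI 2).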

LNCaP and CWR22Rv1 cells = assay: Cell cycle analysis of PC cells; assay type: cell-based, human; details: LNCaP and CWR22Rv1, 72 h
Outline: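 LNCaP and CWR22Rv1 cells were treated with test compound, vehicle or control compound for up to 72 h. Cells were fixed, stained with propidium iodide plus RNase A, and analysed by flow cytometry in the FL-2 channel.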

CWR22Rv1 cells [14] = assay: Viability of CWR22Rv1 cells after Stat5a/b shRNA or control shRNA, trypan blue; assay type: cell-based, human; details: 12.5 μM, 48 h
[15] = tested on: A549, CAPAN, T47D, HT1080, HepG2, COS-7, RC170N, CWR22Rv1, K562 cells; assay type: cell-based
[16] = tested on: CWR22Rv1 xenograft tumors; assay: CWR22Rv1 prostate cancer xenograft tumor growth in nude mice; assay type: in vivo; details: for decrease of nuclear Stat5a/b content in tumors: compared to vehicle (HPC)
Outline: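 Castrated male athymic nude mice got 60-day sustained-release DHT pellets 3 days before s.c. flank inoculation of 1.5 × 10⁷ CWR22Rv1 cells in Matrigel (one tumor/mouse). After one week, mice were randomised (10/group) to daily i.p. test compound in 0.3% HPC (25, 50, 100 mg/kg), HPC alone or no treatment for 10 days. Tumors were measured three times weekly; volume = 3.14 × length × width × depth/6. Nuclear Stat5/Stat3 in harvested tumors were compared by mixed-model ANOVA with Bonferroni-adjusted pairwise tests.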

patient-derived PCs = assay: Ex vivo organ explant culture of patient-derived prostate cancers; set-up: species or system human; details: 7 days ex vivo explant organ culture
Outline: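 Patient-derived prostate cancers from radical prostatectomies (n=11, Gleason 7) were grown as explant organ cultures for 7 days with test compound or control compound at set concentrations. A pre-culture zero sample was formalin-fixed for baseline nuclear Stat5a/b. Explants were scored by Stat5a/b immunohistochemistry and TUNEL.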

[17] = tested on: K562, KCL22 and BV173 cells (parental and imatinib-resistant); assay: Growth of CML cell lines, trypan blue cell counts and colony formation; assay type: cell-based; details: 5 μM, trypan blue exclusion and colony formation assay
[18] = tested on: CML-blast crisis cell lines; assay: Cell cycle analysis of CML cells; assay type: cell-based; details: 5 μM, 48 h
primary CML cells = assay: Colony formation of primary CML-chronic phase cells from patients; assay type: cell-based, human; details: three CML-chronic phase patients, methylcellulose
PAK1/2 = PAK1/2 (Homo sapiens, UniProt Q13153+Q13177)
[19] = tested on: SUP-B15, 12878 and 3798 cell lines; assay: Cell viability; details: 48 h, MTT
[20] = side-by-side with IST5-002, data not shown

T3 sequence (P40763 whole entry): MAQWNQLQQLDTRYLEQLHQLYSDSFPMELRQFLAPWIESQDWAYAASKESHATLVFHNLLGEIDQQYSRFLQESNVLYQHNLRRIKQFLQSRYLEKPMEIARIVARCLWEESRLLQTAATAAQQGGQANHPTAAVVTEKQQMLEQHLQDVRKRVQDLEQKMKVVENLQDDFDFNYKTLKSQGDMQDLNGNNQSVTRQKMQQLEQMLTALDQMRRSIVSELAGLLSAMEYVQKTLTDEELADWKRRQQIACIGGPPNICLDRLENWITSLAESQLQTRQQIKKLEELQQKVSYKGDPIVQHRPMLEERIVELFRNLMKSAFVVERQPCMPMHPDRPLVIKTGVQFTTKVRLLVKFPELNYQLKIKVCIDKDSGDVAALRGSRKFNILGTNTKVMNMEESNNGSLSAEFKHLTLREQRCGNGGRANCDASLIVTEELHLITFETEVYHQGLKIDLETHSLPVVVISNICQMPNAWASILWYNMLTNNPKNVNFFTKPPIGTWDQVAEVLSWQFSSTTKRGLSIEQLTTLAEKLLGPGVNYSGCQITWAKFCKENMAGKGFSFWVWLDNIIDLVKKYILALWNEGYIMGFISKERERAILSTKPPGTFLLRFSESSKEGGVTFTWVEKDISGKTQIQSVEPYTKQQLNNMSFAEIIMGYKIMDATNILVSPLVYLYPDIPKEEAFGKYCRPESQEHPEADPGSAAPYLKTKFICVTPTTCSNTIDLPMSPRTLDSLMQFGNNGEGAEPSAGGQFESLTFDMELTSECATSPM
T2 sequence (P51692 whole entry, one chain of several): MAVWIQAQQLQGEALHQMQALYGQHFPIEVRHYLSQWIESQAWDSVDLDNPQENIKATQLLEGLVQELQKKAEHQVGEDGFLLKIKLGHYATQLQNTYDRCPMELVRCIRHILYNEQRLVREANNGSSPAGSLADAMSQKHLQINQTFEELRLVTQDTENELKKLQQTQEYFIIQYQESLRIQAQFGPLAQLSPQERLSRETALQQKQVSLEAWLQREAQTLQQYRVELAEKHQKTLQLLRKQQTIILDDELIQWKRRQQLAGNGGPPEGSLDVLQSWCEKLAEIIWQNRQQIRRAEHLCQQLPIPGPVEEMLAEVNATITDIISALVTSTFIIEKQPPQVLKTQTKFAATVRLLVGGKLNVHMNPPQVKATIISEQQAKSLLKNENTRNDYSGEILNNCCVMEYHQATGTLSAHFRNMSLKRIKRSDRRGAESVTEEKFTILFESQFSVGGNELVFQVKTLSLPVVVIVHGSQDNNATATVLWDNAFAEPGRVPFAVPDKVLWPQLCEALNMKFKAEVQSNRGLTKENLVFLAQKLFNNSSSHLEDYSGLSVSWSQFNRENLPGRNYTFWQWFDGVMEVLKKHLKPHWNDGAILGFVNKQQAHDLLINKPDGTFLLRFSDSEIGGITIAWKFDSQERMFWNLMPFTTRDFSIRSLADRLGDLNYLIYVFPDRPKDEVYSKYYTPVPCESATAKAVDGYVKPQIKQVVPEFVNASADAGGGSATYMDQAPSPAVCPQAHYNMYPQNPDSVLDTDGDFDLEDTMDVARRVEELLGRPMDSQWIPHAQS
Chain of Jak2 (O60674 whole entry): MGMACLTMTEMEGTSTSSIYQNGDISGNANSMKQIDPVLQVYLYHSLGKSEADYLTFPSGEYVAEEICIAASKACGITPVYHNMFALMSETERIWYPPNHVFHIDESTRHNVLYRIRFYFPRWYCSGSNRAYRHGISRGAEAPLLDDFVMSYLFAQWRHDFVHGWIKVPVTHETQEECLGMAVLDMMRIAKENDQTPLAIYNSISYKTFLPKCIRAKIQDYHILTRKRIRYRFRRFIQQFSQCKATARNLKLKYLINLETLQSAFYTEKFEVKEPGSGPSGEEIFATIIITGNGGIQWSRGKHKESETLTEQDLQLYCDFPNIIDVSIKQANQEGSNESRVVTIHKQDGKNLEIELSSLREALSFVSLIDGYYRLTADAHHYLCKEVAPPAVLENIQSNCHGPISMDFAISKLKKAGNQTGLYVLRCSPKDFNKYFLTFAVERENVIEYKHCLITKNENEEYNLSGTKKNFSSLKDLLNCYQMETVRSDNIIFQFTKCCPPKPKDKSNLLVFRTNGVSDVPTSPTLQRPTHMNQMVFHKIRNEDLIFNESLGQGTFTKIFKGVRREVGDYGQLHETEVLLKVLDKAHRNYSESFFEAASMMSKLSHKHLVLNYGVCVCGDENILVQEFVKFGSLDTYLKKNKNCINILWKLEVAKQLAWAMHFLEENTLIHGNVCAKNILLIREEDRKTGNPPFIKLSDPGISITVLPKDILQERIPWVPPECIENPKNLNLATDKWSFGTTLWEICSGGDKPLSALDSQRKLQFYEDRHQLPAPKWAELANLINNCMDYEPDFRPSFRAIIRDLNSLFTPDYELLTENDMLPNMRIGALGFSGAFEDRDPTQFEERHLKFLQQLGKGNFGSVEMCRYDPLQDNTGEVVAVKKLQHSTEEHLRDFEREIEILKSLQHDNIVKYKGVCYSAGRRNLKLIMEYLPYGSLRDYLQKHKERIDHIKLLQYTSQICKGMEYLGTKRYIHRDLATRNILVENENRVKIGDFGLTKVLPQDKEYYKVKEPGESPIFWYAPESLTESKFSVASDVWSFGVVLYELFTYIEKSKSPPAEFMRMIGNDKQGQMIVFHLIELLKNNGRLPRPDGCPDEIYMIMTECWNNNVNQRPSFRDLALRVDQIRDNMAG
Chain of Stat5b (P51692 whole entry, species assumed): as the sequence (P51692 whole entry, one chain of several) above
Chain of PAK1/2 (Q13153 whole entry): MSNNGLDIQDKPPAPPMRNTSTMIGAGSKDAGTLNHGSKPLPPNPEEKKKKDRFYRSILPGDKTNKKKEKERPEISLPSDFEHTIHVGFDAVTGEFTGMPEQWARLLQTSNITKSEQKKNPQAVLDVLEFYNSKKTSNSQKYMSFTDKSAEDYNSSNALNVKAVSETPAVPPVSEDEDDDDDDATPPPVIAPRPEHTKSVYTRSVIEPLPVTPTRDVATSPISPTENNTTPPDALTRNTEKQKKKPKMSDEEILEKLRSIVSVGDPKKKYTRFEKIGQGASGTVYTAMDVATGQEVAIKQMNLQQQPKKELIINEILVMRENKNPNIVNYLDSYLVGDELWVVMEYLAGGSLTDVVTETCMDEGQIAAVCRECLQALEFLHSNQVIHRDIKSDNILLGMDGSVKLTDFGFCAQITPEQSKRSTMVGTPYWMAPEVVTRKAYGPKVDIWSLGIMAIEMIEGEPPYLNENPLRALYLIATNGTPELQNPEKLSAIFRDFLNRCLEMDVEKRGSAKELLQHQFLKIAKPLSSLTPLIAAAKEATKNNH
Chain of PAK1/2 (Q13177 whole entry): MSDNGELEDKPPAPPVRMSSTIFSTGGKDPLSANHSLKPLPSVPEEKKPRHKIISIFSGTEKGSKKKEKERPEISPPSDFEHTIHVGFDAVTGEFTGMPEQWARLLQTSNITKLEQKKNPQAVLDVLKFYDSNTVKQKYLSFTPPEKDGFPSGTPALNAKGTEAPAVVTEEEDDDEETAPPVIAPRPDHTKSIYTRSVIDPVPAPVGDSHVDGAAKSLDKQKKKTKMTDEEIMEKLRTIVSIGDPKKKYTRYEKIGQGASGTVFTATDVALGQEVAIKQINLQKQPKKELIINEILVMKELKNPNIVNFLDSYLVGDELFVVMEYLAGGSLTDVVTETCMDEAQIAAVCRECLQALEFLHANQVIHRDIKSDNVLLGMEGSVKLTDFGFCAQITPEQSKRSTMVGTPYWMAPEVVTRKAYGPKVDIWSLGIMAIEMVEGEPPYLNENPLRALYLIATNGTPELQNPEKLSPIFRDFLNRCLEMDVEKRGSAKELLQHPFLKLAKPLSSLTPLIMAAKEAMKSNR

SMILES: Nc1ncnc2c1ncn2[C@@H]1O[C@@H]2COP(=O)(O)O[C@H]2[C@H]1O [cyclic AMP]
- effect on Stat5a/b activation and transcriptional activity (Stat5a/b [1]): no effect

SMILES: Nc1nc2c(ncn2[C@@H]2O[C@H](COP(=O)(O)O)[C@@H](O)[C@H]2O)c(=O)[nH]1 [GMP]
- effect on Stat5a/b activation and transcriptional activity (Stat5a/b [1]; [20]): no effect

SMILES: Nc1nc(F)nc2c1ncn2[C@@H]1O[C@H](CO)[C@@H](O)[C@@H]1O [Fludarabine, fludarabine]
- Stat1 phosphorylation and activation (Stat1): inhibit
- Stat5 activity (Stat5): not affecting

SMILES: O=P(O)(O)OC[C@H]1O[C@@H](n2cnc3c(NCc4ccccc4)ncnc32)[C@H](O)[C@@H]1O [IST5-002, N6-benzyladenosine-5-monophosphate]
- IC50 (Stat5a [2]): 1.5 µM
- IC50 (Stat5b): 3.5 µM
- concentration that blocked Bcr-Abl-induced Stat5a/b phosphorylation (Stat5a/b [3]): 5 µM
- Bcr-Abl tyrosine phosphorylation levels (Bcr-Abl): did not affect
- IC50 (Stat5a/b [4]): 12 µM
- IC50 (Stat5a/b [5]): 24.8 µM
- Phosphorylation of Jak2 (Jak2): unaffected
- inhibition of kinases in a panel of 50 kinases (panel of 50 kinases): no specific inhibition
- IC50 (Stat5a [6]): 11 µM
- concentration that abrogated Stat5a nuclear translocation (Stat5a [7]): 15 µM
- reduction of binding of Stat5a/b to its DNA target sequence (Stat5a/b [8]): approximately 50%
- Stat3 nuclear translocation (Stat3 [9]): no demonstrable effect
- transcriptional activity of Stat3 (Stat3 [10]): failed to block
- expression of Bcl-xL and cyclin D1 (Bcl-xL and cyclin D1): reduced expression
- CISH expression change [11]: −2.3 fold
- Cyclin D2 expression change [11]: −2.3 fold
- Myc expression change [11]: −1.7 fold
- Pim1 expression change [11]: −1.7 fold
- Pim2 expression change [11]: −1.7 fold
- SOCS3 expression change [11]: −1.3 fold
- TRIB2 expression change [11]: −1.4 fold
- increase in dead cells (CWR22Rv1 cells [12]): 5 fold
- increase of nucleosomal DNA fragmentation (CWR22Rv1 cells [13]): 230%
- increase in caspase-3 activation (caspase-3): 3 fold
- fraction of dead cells (sub-G1) in cell cycle analysis (LNCaP and CWR22Rv1 cells): increased the fraction of dead cells
- viability of CWR22Rv1 cells depleted of Stat5a/b (shStat5a/b) (CWR22Rv1 cells [14]): did not further affect
- decrease in the number of viable PC cells expressing control shRNA (CWR22Rv1 cells [14]; CWR22Rv1): 40%
- viability of cell lines from other tissues ([15]; A549, CAPAN, T47D, HT1080, HepG2, COS-7): not affected
- viability of cells with high Stat5a/b activation ([15]; CWR22Rv1 and K562, side-by-side): suppressed viability
- viability of cell lines with low or no Stat5a/b activation ([15]; RC170N normal prostate epithelial cell line, HT1080): did not affect viability
- decrease of nuclear Stat5a/b content in tumors ([16]; 25 mg/kg i.p. daily): 60%
- decrease of nuclear Stat5a/b content in tumors ([16]; 50 mg/kg i.p. daily): 78%
- decrease of nuclear Stat5a/b content in tumors ([16]; 100 mg/kg i.p. daily): 90%
- Tumor growth ([16]; 25, 50 or 100 mg/kg i.p. daily, all treatment groups vs control groups): significantly (P<0.001) suppressed
- viable tumor cells in xenograft tumors ([16]; IST5-002 groups vs. vehicle): massive loss of viable tumor cells
- Intratumor levels of nuclear Stat3 ([16]; any of the doses tested): not altered
- patient-derived PCs that responded by extensive loss of viable epithelium (patient-derived PCs): Eight out of 11
- concentration at which loss of viable epithelium started (patient-derived PCs; responders): 25 µM
- growth of imatinib-sensitive and -resistant CML cells [17]: blocked the growth
- apoptosis in cell cycle analysis [18]: increase in apoptosis
- number of viable colonies of primary CML cells (primary CML cells): dramatic decrease
- activity of PAK1/2 (PAK1/2): no specific inhibition
- viability of EBV-immortalized B-cells that express no active Stat5a/b ([19]; 12878, 3798 cell lines): only marginal or no effect
- viability of SUP-B15 (Bcr-Abl-driven ALL cell line) [19]: decreased viability

- Stat3 nuclear translocation (Stat3 [9]): effectively suppressed
SMILES: Cc1cc(Nc2nc(N[C@@H](C)c3ncc(F)cn3)ncc2Cl)n[nH]1 [AZD1480, reference compound]

SMILES: Nc1ncnc2c1ncn2[C@@H]1O[C@H](COP(=O)(O)O)[C@@H](O)[C@H]1O [AMP]
- effect on Stat5a/b activation and transcriptional activity (Stat5a/b [1]; [20]): no effect
